According to ChEMBL document CHEMBL3227935, “Mapping the dopamine receptor. 2. Features derived from modifications in the rings A/B region of the neuroleptic butaclamol” (J Med Chem, 1979):
Activity calls are given as the source filed them. No cut-off for these calls is given here.

How the values were obtained:
[1] = tested on: Rattus norvegicus; experiment: Neuroleptic activity in ip dosed Sprague-Dawley rat assessed as inhibition of d-amphetamine sulfate-induced stereotyped behavior measured every 15 mins for 4 hrs; type: functional; conditions: read-out: MED
Outline: (§1)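 Male rats (160-180 g), groups of four or more, given d-amphetamine 10 mg/kg ip, then graded ip doses of compound or vehicle 15 min later (highest 20 mg/kg). Behavior scored every 15 min over 4 h: 0 normal, 1 excited, 2 stereotyped. MED is the lowest dose antagonizing all amphetamine effects for the whole period.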

[2] = tested on: Rattus norvegicus; experiment: Neuroleptic activity in ip dosed Sprague-Dawley rat assessed as failure in active avoidance response measured within 30 mins; type: functional; conditions: 0.5 h
Outline: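 Male rats (250-400 g) trained in a three-chamber discrimination box to move to a lighted exit within 10 s or receive shock. Before dosing, a two-trial control session in groups of six or more. Graded ip doses, then ten trials 30 min later. Mean failures to leave before shock are taken as percent of trials. ED50 gives 50% failure, by Litchfield-Wilcoxon.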

[3] = tested on: Rattus norvegicus; experiment: Neuroleptic activity in ip dosed Sprague-Dawley rat assessed as protection against epinephrin bitartrate-induced mortality measured over 24 hrs; type: functional
Outline: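 Groups of six or more male Sprague–Dawley rats (220–250 g) received graded ip doses. Epinephrine bitartrate, 0.25 mg/kg iv, lethal to untreated rats, was injected 1 h later. Deaths were counted over 24 h. Protective ED50 (mg/kg, ip) is the dose that saved 50% of rats, calculated by Litchfield–Wilcoxon.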

[4] = tested on: Rattus norvegicus; experiment: Induction of catalepsy in Sprague-Dawley rat at 5 mg/kg, ip measured after 1 to 24 hrs relative to control; type: organism-based; set-up: dose 5 mg/kg, route intraperitoneal; conditions: in vivo
Outline: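 Male rats (160-180 g), groups of six, given 5 mg/kg ip. Catalepsy scored at 1, 2, 4, 6 and 24 h using stages III and IV of Wirth et al. The highest mean cataleptic score is expressed as percent of the maximum attainable score.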

[5] = organism: Mus musculus; experiment: Induction of taming effect in Swiss albino mouse assessed as reduction of isolation-induced fighting behavior measured after 0.5 to 3 hrs; type: functional
Outline: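 Male albino mice (14-16 g) isolated 4-5 weeks, then paired in one cage for 5 min. A morning control session confirmed maximal fighting in both members of each pair. Compounds given ip, with retesting at 30 min and 3 h. All-or-none read-out: effective if no fighting occurred in the 5-min observation. ED50 (mg/kg, ip) is the dose abolishing fighting in 50% of pairs, by Litchfield-Wilcoxon.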

[6] = Dissociation constant, pKa of the compound; type: physicochemical
[7] = tested on: Rattus norvegicus; experiment: Neuroleptic activity in Sprague-Dawley rat assessed as inhibition of d-amphetamine sulfate-induced stereotyped behavior at 20 mg/kg, ip measured every 15 mins for 4 hrs; type: functional, organism-based; set-up: dose 20 mg/kg; outline: as §1

Row | SMILES | minimal effective dose [1] [mg/kg] | ED50 [2] [mg/kg] | ED50 [3] [mg/kg] | %max [4] [%] | ED50 [5] [mg/kg] | pKa [6] | inhibition [7]
1 | CC(C)(C)[C@@]1(O)CCN2C[C@@H]3c4ccccc4CCc4cccc(c43)[C@H]2C1 | 0.62 | 0.64 | 15 | 60 | 1.9 | 5.9 | –
2 | CC(C)(C)C1(O)CCN2C[C@H]3Cc4ccccc4Cc4cccc(c43)C2C1 (stereo not given in full) | – | – | – | – | – | – | inactive
3 | CC(C)(C)C1(O)CCN2C[C@H]3Cc4ccccc4Cc4cccc(c43)[C@@H]2C1 (relative stereo) | 0.62 | 1 | 10 | 45 | 2 | – | –
4 | CC(C)(C)C1(O)CCN2C[C@H]3CCc4ccccc4-c4cccc(c43)[C@@H]2C1 (relative stereo) | – | – | – | – | – | – | inactive
5 | CC(C)(C)C1(O)CCN2C[C@H]3CCc4ccccc4-c4cccc(c43)[C@H]2C1 (relative stereo) | – | – | – | – | – | – | inactive
6 | CC(C)(C)C1(O)CCN2C[C@H]3Cc4ccccc4Cc4cccc(c43)[C@H]2C1 (relative stereo) | – | – | – | – | – | – | inactive
